# Assay outcomes from PubChem.
# In the library only some 1.9% were active in any assay of this set; here they are far more common.
# sPLA2-III inh: Inhibits HGIII-sPLA2 liposome hydrolysis, primary screen. Q9NZ20. QFRET BODIPY PC-A2 liposome hydrolysis, fluorescence. inhibition, % at 12.2 µM. actives 0.56% (n = 370,000);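 active means inhibition above mean plus 3 SD of compounds lying within the high and low control bounds, cut at about 19% in these data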;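 further: 0% = median of test compound wells and 100% = no enzyme DMSO wells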
# Tb MetRS inh: blocks T. brucei methionyl-tRNA synthetase activity. purified T. brucei MetRS, ATP depletion, Kinase-Glo luminescence. inhibition, % at 11.9 µM. actives 0.4% (n = 360,000). AID 624268;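 active means inhibition above a per-plate cutoff of the control wells' mean inhibition plus 3 SD, cut at about 5.5% in these data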;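 further: 0% = DMSO wells median and 100% = median of wells with control inhibitor compound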
#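 technique = Kinase-Glo luminescence, ATP depletion format | system = purified MetRS (methionyl-tRNA synthetase) enzyme from Trypanosoma brucei | timing = 15 min preincubation, 2 h reaction, all 25 °C | evaluation = percent inhibition versus plate control medians | dosing = single dose, 11.9 µM final nominal, 0.9% final DMSO | also added = substrates ATP, L-methionine and bulk Escherichia coli tRNA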
# PLCg1 inh: inhibitors of human phospholipase C gamma1. P19174. purified PLC-gamma1, fluorogenic substrate, fluorescence. inhibition, % at 12.2 µM. actives 0.84% (n = 370,000)
# PLCb3 inh: blocks human PLC-beta3 enzyme activity; Q01970; Purified PLC-beta3, fluorogenic substrate, fluorescence; inhibition, % at 12.2 µM; actives 0.18% (n = 370,000); AID 720704; in the data active means inhibition above about 11%;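 further: 0% = median of compound wells on plate and 100% = full blocker control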
# DAGLB inh: diacylglycerol lipase beta (human) inhibition. inhibition, % at 5.17 µM. Q8NCG7. AID 504411. HEK293T DAGLB membrane lysate, EnzChek fluorogenic substrate. actives 0.059% (n = 340,000); in the data active means inhibition above about 34%;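 further: 0% = enzyme with vehicle and 100% = wells lacking enzyme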
# PLCgamma1 ctr: counter-screen for PLC-beta3 inhibitors: inhibitors of human PLC-gamma1. inhibition, % at 12.3 µM. shares compounds with PLCg1 inh. purified PLC-gamma1, fluorogenic substrate, fluorescence. actives 3.1% (n = 3,300). AID 743258
# PLCb3 confirm: confirmation of human PLC-beta3 inhibitors; shares compounds with PLCg1 inh; purified PLC-beta3, fluorogenic substrate fluorescence; inhibition, % at 12.3 µM; actives 1% (n = 3,300); in the data active means inhibition above about 11%
# * hit, by the source's call; / = no result given; ! = not confirmed by another sample. Unless noted, no stated cut-off is given here; in the data, active means inhibition above about 9.5%; inactive means the rest.
SMILES,sPLA2-III inh,Tb MetRS inh,PLCg1 inh,PLCb3 inh,DAGLB inh,PLCgamma1 ctr,PLCb3 confirm
CC(=O)c1cccc(NC(=O)c2cnn3c(C)cc(C)nc23)c1,11.1,/,1.2,1.1,/,/,/
O=C(CSC1CS(=O)(=O)c2cc([N+](=O)[O-])ccc21)NNC(=O)c1ccccc1 (stereo not given),-3.4,0.2,10.0*,5.1,-1.1,-7.1,-2.0
O=C(CN1C(=O)c2ccccc2S1(=O)=O)N1CCN(Cc2ccc3c(c2)OCO3)CC1,5.7,-1.3,9.7*,1.0,0.3,4.1,4.1
COC(=O)[C@]12C[C@H](CC(=O)N3CCN(C(=O)C4CC4)CC3)C(=O)N(Cc3ccc(Cl)cc3Cl)C1=C[C@H](C1CCCC1)O[C@@H]2C,-4.6,/,0.4,3.3,/,/,/
Cc1ccc(C(=O)c2cn[nH]c2-c2ccccc2O)cc1,-56.0,-0.3,14.1*,4.8,2.2,-6.0,-4.1
COC(=O)C1=C(C(=O)OC)[C@@]2([C@H](Cc3ccc(C)cc3)Nc3ccccc3)C=C[C@@H]1O2,-0.7,/,1.6,-1.5,/,/,/
COc1ccc(/C=C2\CCC(C3CCCC3)C2=O)cc1 (stereo not given),7.3,-1.4,10.0*,-5.4,-3.7,2.0,3.6
CCCCNC(=O)/C=C1\Sc2ccccc2NC1=O,-3.6,-0.3,-39.5,-42.8,-0.9,/,/
Cc1cccc(NC(=O)N2CCCC2C(=O)NCc2cccs2)c1 (stereo not given),0.9,0.5,11.6*,5.4,-1.1,-3.8,1.1
CC(C)(C)OC(=O)C[C@H]1C/C=C\C[C@@H](CC(=O)N(CCO)Cc2ccccc2)C(=O)N2CCC[C@@H]2COC1=O,8.3,-0.4,0.1,10.7*,-1.7,-5.4,-2.3
CC(C)(C)c1ccc(S(=O)(=O)N2CCCC(C(=O)N3CCN(Cc4ccccc4)CC3)C2)cc1 (stereo not given),-6.9,/,2.0,3.4,/,/,/
CCCCNc1ccc2c(c1)OC[C@H](Cc1ccccc1)NS2(=O)=O,-6.1,/,-1.7,-2.6,/,/,/
O=c1c(O)cccc2cc(O)c(O)c(O)c12,-9.4,0.4,46.1*,5.3,3.6,30.4*,1.1
O=C(CSc1nc2ccccc2c(=O)n1-c1ccccc1)Nc1ccc2c(c1)CCC2,-7.6,-0.1,4.3,3.6,/,/,/
COC(=O)[C@]12CCCCC=C1N(Cc1ccc(Cl)cc1Cl)C(=O)[C@H](CC(=O)N1CCC(c3ccccc3)CC1)C2,11.8,-2.1,12.2*,-5.3,/,7.1,2.6
CC(=O)N(C)c1ccc(N2CCOCC2)c2c1C(=O)c1ccccc1C2=O,-2.7,-1.2,4.0,-0.8,3.9,/,/
CC(C)c1[nH]nc2c1C(c1cccc(C(F)(F)F)c1)N(c1ccccc1)C2=O (stereo not given),10.1,/,0.5,-1.9,/,/,/
O=C(NC(=S)NCc1cccnc1)c1ccc([N+](=O)[O-])cc1,3.7,-0.7,-2.1,2.5,-3.6,/,/
CCN(CC(=O)NCc1cccs1)S(=O)(=O)c1cc(NC(C)=O)ccc1OC,10.6,-0.6,9.6*,-10.5,-4.5,-4.0,-6.2
COc1c(Cl)cc(Cl)cc1CNCc1ccccc1,-5.2,-0.7,10.5*,10.5,-6.2,-7.3,-3.0
Cc1ccc(NC(=O)CSc2nnc(-c3ccc(S(=O)(=O)N4CCCC4)cc3)o2)cc1C,7.2,0.3,11.9*,2.8,-2.1,-5.1,-4.0
Cc1ccc(-n2nc3c(=O)n(CCCC(=O)NCc4ccccc4C)nc(C)c3c2C)cc1,0.1,-0.3,14.0*,-2.1,2.1,-7.9,-3.1
O=C(Nc1ccc(C(F)(F)F)cc1)OC1CC2CC1[C@H]1CCCCN1[C@H]2Cc1ccccc1 (stereo not given in full),1.0,/,-2.8,-7.1,/,/,/
Cc1cc(=O)[nH]c(SCC(=O)Nc2ccc(C)c(S(=O)(=O)N3CCCCC3)c2)n1,-9.8,-0.1,12.2*,-1.5,-1.8,-2.8,-1.4
O=C(Cc1cccs1)NC1CCCCN(Cc2ccc(Cl)cc2)C1=O (stereo not given),-3.5,/,-0.6,-2.1,/,/,/
SMILES,sPLA2-III inh,Tb MetRS inh,PLCg1 inh,PLCb3 inh,DAGLB inh,PLCgamma1 ctr,PLCb3 confirm
CN(C)CCN1C(=O)C(=O)/C(=C(/O)c2ccc(S(=O)(=O)N3CCOCC3)cc2)C1c1ccc(Br)cc1 (stereo not given),-12.7,0.1,11.5*,-3.7,-0.3,0.0,1.9
CC(=O)OCCN1c2ccccc2Sc2cnccc21,4.6,0.1,-51.6,-62.1,-8.6,/,/
CCOC(=O)c1c(C2COc3ccccc3O2)csc1NC(=O)c1ccccc1 (stereo not given),-0.9,-0.6,11.8*,-1.9,3.4,-38.0,-33.6
COc1ccc(NC(=O)CSc2nnnn2-c2ccc(OC)cc2)cc1,8.9,-1.4,11.4*,1.4,-0.4,-0.3,2.1
CCCCNC(=O)C[C@H]1C[C@@]2(C(=O)OC)C(=C[C@H](C(C)(C)C)O[C@@H]2C)N(Cc2ccccc2)C1=O,1.9,/,-1.2,3.9,/,/,/
COC(=O)[C@]12C[C@H](CC(=O)NCc3cccc(C(F)(F)F)c3)C(=O)N(CCc3ccc(OC)c(OC)c3)C1=C[C@H](COCc1ccccc1)O[C@@H]2C,-20.5,/,-0.8,2.6,/,/,/
CCn1c2ccccc2c2cc(NC(=O)COC(=O)c3ccc(F)cc3F)ccc21,2.4,/,-3.6,1.8,/,/,/
O=C(CCNC(=O)c1ccccc1)NCCc1ccc(Cl)cc1,3.5,0.6,9.6*,-0.1,-0.1,-5.3,-4.1
COc1ccc(CNC(=O)O[C@H]2CC[C@@]34CCCN3C(=O)CCC[C@H]4[C@H]2C)cc1OC,-1.1,/,0.0,1.5,/,/,/
COc1cccc(SCc2noc(C(=O)NCCN(C)C)c2C(=O)NCCN(C)C)c1,16.5,-0.1,9.7*,7.5,-2.6,-4.3,-1.6
C/C(=N\N=C1\NC(=O)CC(C(=O)O)S1)c1cccs1 (stereo not given),6.1,-1.2,3.7,2.1,-1.4,/,/
COC(=O)C1CCCN(C(=O)C2CCN(S(=O)(=O)c3cccs3)CC2)C1 (stereo not given),0.1,/,-0.4,0.8,/,/,/
O=C(NCC1COCCO1)C1CCN(S(=O)(=O)c2ccc(Br)s2)CC1 (stereo not given),3.9,/,-1.6,-0.4,/,/,/
COc1ccc(CCNC(=O)CN2C(=O)COc3ccc(S(=O)(=O)N4CCOCC4)cc32)cc1OC,11.0,0.3,11.3*,-5.2,1.2,-6.6,0.3
O=C(COC(=O)c1ccc(Sc2ncn[nH]2)c([N+](=O)[O-])c1)Nc1cccc(Cl)c1F,-30.2,/,-0.4,1.1,/,/,/
Cc1ccc(NC(=O)Cc2cccc(OC(F)F)c2)c(S(=O)(=O)N2CCOCC2)c1,7.1,/,5.6,2.7,/,/,/
COc1ccc(C(=O)Nc2ccc(C)c(S(=O)(=O)N3CCCCCC3)c2)cc1,-6.6,-1.4,11.1*,5.4,-4.8,5.3,5.8
CN(Cc1ccc(F)cc1)C(=O)CN1C(=O)C2(OCCCO2)c2ccccc21,-1.3,/,0.1,2.0,/,/,/
COCCCNC(=O)C[C@H]1C[C@@]2(C(=O)OC)C(=C[C@H](C(C)C)O[C@@H]2C2CC2)N(Cc2cccc3ccccc23)C1=O,-6.1,/,0.8,-0.9,/,/,/
COc1ccc(-n2c(SCC(=O)Nc3ccccc3-c3ccccc3)nnc2-c2ccccn2)cc1,5.2,/,10.2*,6.5,/,0.8,-4.2
